Series [1] deals with T1, Fatty-acid amide hydrolase 1 (Homo sapiens) (UniProt O00519).
T1 sequence (whole entry): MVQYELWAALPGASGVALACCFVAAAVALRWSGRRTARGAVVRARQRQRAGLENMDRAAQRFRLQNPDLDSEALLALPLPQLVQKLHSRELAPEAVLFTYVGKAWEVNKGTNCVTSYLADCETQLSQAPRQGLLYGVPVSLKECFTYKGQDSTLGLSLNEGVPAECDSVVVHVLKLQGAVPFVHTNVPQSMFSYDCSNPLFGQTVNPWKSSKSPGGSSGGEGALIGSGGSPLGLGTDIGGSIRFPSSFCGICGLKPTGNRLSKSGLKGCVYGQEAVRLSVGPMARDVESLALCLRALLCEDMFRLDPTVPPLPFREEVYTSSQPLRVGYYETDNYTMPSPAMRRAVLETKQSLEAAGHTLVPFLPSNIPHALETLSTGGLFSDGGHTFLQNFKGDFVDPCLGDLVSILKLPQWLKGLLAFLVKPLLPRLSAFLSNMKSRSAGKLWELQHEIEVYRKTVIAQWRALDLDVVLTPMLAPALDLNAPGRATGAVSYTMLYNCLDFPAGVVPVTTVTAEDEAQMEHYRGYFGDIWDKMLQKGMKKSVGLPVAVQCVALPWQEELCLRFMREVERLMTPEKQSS
As to the kind of experiment: Inhibition of FAAH in human brain membrane using rhodamine-tagged fluorophosphonate probe at 100 uM by competitive activity-based protein profiling method. In kind it is cell membranes. Put shortly: (§1)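 Competitive activity-based protein profiling against >200 human serine hydrolases, FAAH included. Compound tested at 100 µM in human brain membrane and soluble liver proteomes. Residual hydrolase activity labelled with a rhodamine-tagged fluorophosphonate probe.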

A short description of series [2]: Half life in dog. The class given is ADME, organism-based, Canis lupus familiaris. Particulars: in vivo.
Series [3] relates to Rattus norvegicus. As to the kind of experiment: Inhibition of FAAH in rat CFA model brain isolates assessed as residual activity using 3H-anandamide as substrate at 0.3 mg/kg, po after 4 hrs. The class given is functional, organism-based. On the set-up: dose 0.3 mg/kg. The method, boiled down:
(§2)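 Rats with CFA-induced inflammatory pain dosed orally. Brain tissue and leukocytes collected 4 h post dose. Residual FAAH activity measured with 3H-anandamide as substrate. n = 4 animals/group. PK, biomarker and behavioural samples taken from the same animals.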

Series [4] can be described thus: Half life in rat CFA model at 3 mg/kg, po. The class given is ADME, organism-based. The arrangement: dose 3 mg/kg, route oral. Particulars: in vivo.
The nature of series [5]: Oral bioavailability in dog. In kind it is ADME, organism-based, Canis lupus familiaris. The following applies: in vivo.
The species named for series [6] is Rattus norvegicus. As to the kind of experiment: Antiinflammatory activity against rat CFA model assessed as minimum effective dose after 4 hrs. In kind it is functional. The following applies: read-out: MED. Put shortly:
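CFA inflammatory pain model in rats given compound orally. Paw withdrawal threshold assessed with von Frey filaments 4 h post dose. N = 8 animals/group; significance versus vehicle by ANOVA/Dunnett's (p <0.05). Minimum efficacious dose defined as exposure giving >95% FAAH inhibition.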

Series [7] concerns the target T1, Fatty-acid amide hydrolase 1 (Homo sapiens). The series can be described thus: Inhibition of FAAH in human liver proteomes using rhodamine-tagged fluorophosphonate probe at 100 uM by competitive activity-based protein profiling method. The method, boiled down:
as §1

Series [8] has the same target. The series can be described thus: Ratio of Kinact to Ki for human FAAH activity. The method, boiled down:
(§3)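 kinact/Ki determined against human and rat FAAH. Each value is the average of at least two independent determinations.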

Series [9] has as its system Rattus norvegicus. As to the kind of experiment: Volume of distribution at steady state in rat CFA model at 3 mg/kg, po. The class given is ADME, organism-based. On the set-up: dose 3 mg/kg, route oral. The following applies: in vivo.
Series [10] in a line: Inhibition of cytochrome P450. The class given is ADME.
A short description of series [11]: Volume of distribution at steady state in dog. The class given is ADME, organism-based, Canis lupus familiaris. The following applies: in vivo, read-out: Vdss.
The target of series [12] is T2, Fatty-acid amide hydrolase 1 (Rattus norvegicus) (UniProt P97612).
T2 sequence (whole entry): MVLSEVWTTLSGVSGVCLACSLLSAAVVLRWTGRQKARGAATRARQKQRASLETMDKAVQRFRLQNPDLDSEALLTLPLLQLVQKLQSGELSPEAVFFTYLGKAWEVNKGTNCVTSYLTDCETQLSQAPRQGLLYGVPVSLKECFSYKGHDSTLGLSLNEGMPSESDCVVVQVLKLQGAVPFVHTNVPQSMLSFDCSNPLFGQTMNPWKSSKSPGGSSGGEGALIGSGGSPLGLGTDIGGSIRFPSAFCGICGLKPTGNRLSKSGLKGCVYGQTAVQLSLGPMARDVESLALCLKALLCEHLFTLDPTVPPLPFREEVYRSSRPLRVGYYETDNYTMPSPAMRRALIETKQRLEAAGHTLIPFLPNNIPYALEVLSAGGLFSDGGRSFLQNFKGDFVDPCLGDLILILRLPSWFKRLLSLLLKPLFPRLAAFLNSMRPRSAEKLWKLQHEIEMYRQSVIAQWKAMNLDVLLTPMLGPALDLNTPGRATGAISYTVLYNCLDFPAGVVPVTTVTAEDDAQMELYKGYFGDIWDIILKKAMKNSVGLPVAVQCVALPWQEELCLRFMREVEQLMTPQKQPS
The series can be described thus: Ratio of Kinact to Ki for rat FAAH activity. Put shortly: as §3

Series [13] in a line: Clearance in rat CFA model at 3 mg/kg, po. In kind it is ADME, organism-based. On the set-up: dose 3 mg/kg, route oral. The following applies: in vivo. The method, boiled down:
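Rats in the CFA model screened at a single oral dose of 3 mpk. Plasma compound concentrations determined, including at 24 h. Clearance estimated from the 3 h and 24 h time points.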

For series [14], the system named is Rattus norvegicus. The series can be described thus: Inhibition of FAAH in orally dosed rat CFA model assessed as elevation of […]anandamide concentration in brain after 4 hrs. The class given is functional, organism-based.
For series [15], the target named is T3, Voltage-gated inwardly rectifying potassium channel KCNH2 (Homo sapiens, UniProt Q12809). As to the kind of experiment: Displacement of dofetilide from ERG.
Series [16] addresses T3, Voltage-gated inwardly rectifying potassium channel KCNH2. As to the kind of experiment: Inhibition of human ERG.
Series [17] can be described thus: Clearance in dog. In kind it is ADME, organism-based, Canis lupus familiaris. The following applies: in vivo.
Series [18] is described as follows: Plasma concentration in rat CFA model at 3 mg/kg, po after 4 hrs. The class given is ADME, organism-based. On the set-up: dose 3 mg/kg, route oral. The method, boiled down: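 CFA rats given compound orally; plasma sampled 4 h post dose. Compound levels determined by LC/MS. n = 4 animals/group.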
Series [19] can be described thus: Genotoxicity in micronucleus.
The test system of series [20] is Rattus norvegicus. As to the kind of experiment: Inhibition of FAAH in orally dosed rat CFA model assessed as elevation of […]anandamide concentration in plasma after 4 hrs. In kind it is functional, organism-based.
Series [21] has as its system Rattus norvegicus. The series can be described thus: Inhibition of FAAH in rat CFA model at 3 mg/kg, po after 3 hrs. In kind it is functional. The following applies: for minimal effective dose: read-out: MED.
A short description of series [22]: Oral bioavailability in rat CFA model at 3 mg/kg. The class given is ADME, organism-based. The following applies: in vivo.
Another series concerns Salmonella typhimurium. As to the kind of experiment: Mutagenic activity in Salmonella Typhimurium by Ames test. The class given is toxicity, organism-based. The following applies: salmonella enterica subsp. enterica serovar typhimurium.
In series [23] the test system is Rattus norvegicus. As to the kind of experiment: Inhibition of FAAH in rat CFA model leukocytes assessed as residual activity using 3H-anandamide as substrate at 0.3 mg/kg, po after 4 hrs. In kind it is functional, organism-based. On the set-up: dose 0.3 mg/kg. Put shortly: as §2

The source made the active and inactive calls.

T3 sequence (Q12809 whole entry): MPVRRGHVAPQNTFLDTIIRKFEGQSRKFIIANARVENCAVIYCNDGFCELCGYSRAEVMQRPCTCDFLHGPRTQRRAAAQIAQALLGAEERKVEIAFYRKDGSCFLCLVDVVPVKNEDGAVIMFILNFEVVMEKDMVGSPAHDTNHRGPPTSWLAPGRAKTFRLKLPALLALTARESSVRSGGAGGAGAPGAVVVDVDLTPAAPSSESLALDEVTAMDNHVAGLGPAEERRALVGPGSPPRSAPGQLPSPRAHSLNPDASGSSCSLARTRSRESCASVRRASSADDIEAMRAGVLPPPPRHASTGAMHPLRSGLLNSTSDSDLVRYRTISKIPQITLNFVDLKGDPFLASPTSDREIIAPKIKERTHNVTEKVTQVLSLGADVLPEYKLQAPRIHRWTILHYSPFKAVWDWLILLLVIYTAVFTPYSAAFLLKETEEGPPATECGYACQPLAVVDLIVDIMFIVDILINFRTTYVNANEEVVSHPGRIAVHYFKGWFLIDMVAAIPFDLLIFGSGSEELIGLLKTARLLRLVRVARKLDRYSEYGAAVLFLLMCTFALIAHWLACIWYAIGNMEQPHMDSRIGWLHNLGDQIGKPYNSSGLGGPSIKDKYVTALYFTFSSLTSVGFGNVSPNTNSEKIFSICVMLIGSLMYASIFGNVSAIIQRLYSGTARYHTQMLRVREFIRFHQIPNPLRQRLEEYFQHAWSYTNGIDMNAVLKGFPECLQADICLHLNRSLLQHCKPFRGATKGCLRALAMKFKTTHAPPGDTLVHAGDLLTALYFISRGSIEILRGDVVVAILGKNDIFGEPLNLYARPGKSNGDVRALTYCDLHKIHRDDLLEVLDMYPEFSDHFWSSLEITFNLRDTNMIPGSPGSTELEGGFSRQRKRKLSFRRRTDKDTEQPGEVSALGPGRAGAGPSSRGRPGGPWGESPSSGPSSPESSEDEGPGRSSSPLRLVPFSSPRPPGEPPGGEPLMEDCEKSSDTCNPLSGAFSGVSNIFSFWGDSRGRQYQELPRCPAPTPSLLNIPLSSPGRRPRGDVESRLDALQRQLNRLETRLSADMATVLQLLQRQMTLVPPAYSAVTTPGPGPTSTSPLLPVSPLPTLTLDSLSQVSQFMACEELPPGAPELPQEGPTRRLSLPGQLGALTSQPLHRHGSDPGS

As a reminder, the half-life is the time in which the quantity being followed falls by half. High values mean slow loss, low ones fast loss. A word on the bioavailability: it is the share of a dose that reaches the circulation, judged against a reference dose that is usually intravenous. Low readings indicate poor availability, high ones good availability. One may read the CL/F as clearance divided by bioavailability, as obtained after extravascular dosing. For orientation: clearance means the volume of plasma or blood freed of the substance per unit of time. Lower therefore signals inefficient removal. In the case of `Cc1noc(NC(=O)N2CCC3(CC2)CC(c2ccc(F)c(Cl)c2)C3)c1C`, the inhibition result (in [1]; with Rattus norvegicus [3]; in series [7]; in the series on Rattus norvegicus [23]) was “Active” in each case. Besides, the half-life in series [2] was 7.8 h; in series [4], 7.1 h. Also, the values for the bioavailability in series [5] and in series [22] were 33% and 53%, respectively. Further, the minimal effective dose in the series listed under Rattus norvegicus [6] and with Rattus norvegicus [21] was 0.3 mg/kg throughout. Further, the Ratio in [8] is 4190 M⁻¹ s⁻¹; in series [12], 5820 M⁻¹ s⁻¹. This molecule had a Vdss in the series with Rattus norvegicus [9] of 3.4 L/kg. In addition, the “inhibition (INH)” value in series [10], in series [15] and in series [16] was “Not Active” throughout. Further, the Vd in series [11] is 5 L/kg. In series [13], this molecule had an apparent clearance (CL/F) of 8.5 mL/min/kg. The inhibition result in the series on Rattus norvegicus [14] and in the series with Rattus norvegicus [20] was “Dose-dependent effect” throughout. In series [17], the clearance is 11.1 mL/min/kg. In series [18], the concentration at 4 h came out at 459 nM. For the same molecule, the Activity result (in series [19]; in the series with Salmonella typhimurium) was “Non-toxic” each time. In the series with Rattus norvegicus [21], the “activity call (active/not active)” value was “Active”.

On to `Cn1nnnc1NC(=O)N1CCC2(CC1)CC(c1cccc(C(F)(F)F)c1)C2`, for which the inhibition result in [1] and in series [7] was “Active” throughout. For the same molecule, the Ratio in series [8] was determined as 12400 M⁻¹ s⁻¹; in series [12], 5750 M⁻¹ s⁻¹. The “inhibition (INH)” value in [10] and in [15] was “Not Active” in each case. In the series with Rattus norvegicus [21], the “activity call (active/not active)” value is “Active”. In the series on Rattus norvegicus [21], the minimal effective dose was 1 mg/kg.

In the case of `Cn1nnnc1NC(=O)N1CCC2(CC1)CC(c1cccc(OC(F)(F)F)c1)CO2` (stereo unspecified), the inhibition entry in series [1] and in series [7] was “Active” throughout. The Ratio in series [8] was 7110 M⁻¹ s⁻¹; in [12], 4560 M⁻¹ s⁻¹. Further, the “inhibition (INH)” value in series [10] and in series [15] was “Not Active” throughout. The “activity call (active/not active)” value in the series with Rattus norvegicus [21] is “Active”. For the same molecule, the minimal effective dose in the series on Rattus norvegicus [21] is 0.1 mg/kg.

For the origin of these results see ChEMBL document CHEMBL1914324, “Discovery of novel spirocyclic inhibitors of fatty acid amide hydrolase (FAAH). Part 2. Discovery of 7-azaspiro[3.5]nonane urea PF-04862853, an orally efficacious inhibitor of fatty acid amide hydrolase (FAAH) for pain” (Bioorg Med Chem Lett, 2011).
